# Experimental data from ChEMBL document CHEMBL1255376, “Comparative surveillance study of telavancin activity against recently collected gram-positive clinical isolates from across the United States” (2008).
# Assays:
# Staphylococcus simulans [1] = experiment: Antibacterial activity against methicillin-susceptible coagulase-negative Staphylococcus simulans clinical isolate by broth microdilution method; format: functional
# In short: (§1)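 MICs by CLSI broth microdilution in frozen trays pre-loaded with serial dilutions of each agent. Quality-control strains run in parallel: E. faecalis ATCC 29212 and ATCC 51299, S. aureus ATCC 29213, S. pneumoniae ATCC 49619. Comparator susceptibility categories follow CLSI breakpoints. Methicillin resistance in staphylococci assigned from the oxacillin MIC.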
# Streptococcus pyogenes = experiment: Antibacterial activity against Streptococcus pyogenes clinical isolate by broth microdilution method; format: functional
# In short: (§2)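 MIC by CLSI broth microdilution in frozen microtiter trays holding serial dilutions of each agent, prepared from standard laboratory powders. E. faecalis ATCC 29212 and ATCC 51299, S. aureus ATCC 29213 and S. pneumoniae ATCC 49619 run in parallel as quality-control strains. Comparator susceptibility interpreted with CLSI breakpoints.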
# [2] = test system: Staphylococcus saprophyticus; experiment: Antibacterial activity against methicillin-resistant coagulase-negative Staphylococcus saprophyticus clinical isolate by broth microdilution method; format: functional; in short: as §1
# Staphylococcus capitis [3] = experiment: Antibacterial activity against methicillin-susceptible coagulase-negative Staphylococcus capitis clinical isolate by broth microdilution method; format: functional; in short: as §1
# [4] = Antibacterial activity against Streptococcus sp. Group C clinical isolate by broth microdilution method; format: functional; in short: as §2
# [5] = test system: Streptococcus intermedius; experiment: Antibacterial activity against Streptococcus intermedius clinical isolate by broth microdilution method; format: functional; in short: as §2
# Mammaliicoccus sciuri [6] = experiment: Antibacterial activity against methicillin-susceptible coagulase-negative Staphylococcus sciuri clinical isolate by broth microdilution method; format: functional; in short: as §1
# Staphylococcus cohnii [7] = experiment: Antibacterial activity against methicillin-susceptible coagulase-negative Staphylococcus cohnii clinical isolate by broth microdilution method; format: functional; in short: as §1
# Staphylococcus hominis [8] = experiment: Antibacterial activity against methicillin-susceptible coagulase-negative Staphylococcus hominis clinical isolate by broth microdilution method; format: functional; in short: as §1
# Enterococcus faecalis [9] = experiment: Antibacterial activity against vancomycin-resistant and teichoplanin-susceptible Enterococcus faecalis clinical isolate by broth microdilution method; format: functional; in short: as §1
# Streptococcus sp. [10] = experiment: Antibacterial activity against Streptococcus sp. Group F clinical isolate by broth microdilution method; format: functional
# In short: (§3)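 MIC by CLSI broth microdilution in frozen microtiter trays holding serial dilutions of each agent, prepared from standard laboratory powders. Comparator susceptibility interpreted with CLSI breakpoints.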
# [11] = test system: Staphylococcus haemolyticus; experiment: Antibacterial activity against methicillin-resistant coagulase-negative Staphylococcus haemolyticus clinical isolate by broth microdilution method; format: functional; in short: as §1
# Streptococcus agalactiae = experiment: Antibacterial activity against Streptococcus agalactiae clinical isolate by broth microdilution method; format: functional; in short: as §2
# Mammaliicoccus sciuri [12] = experiment: Antibacterial activity against methicillin-resistant coagulase-negative Staphylococcus sciuri clinical isolate by broth microdilution method; format: functional; in short: as §1
# Staphylococcus xylosus [13] = experiment: Antibacterial activity against methicillin-susceptible coagulase-negative Staphylococcus xylosus clinical isolate by broth microdilution method; format: functional; in short: as §1
# Streptococcus mitis = experiment: Antibacterial activity against Streptococcus mitis clinical isolate by broth microdilution method; format: functional; in short: as §2
# Staphylococcus aureus [14] = experiment: Antibacterial activity against daptomycin-nonsusceptible Staphylococcus aureus isolate 1176127 by broth microdilution method; format: functional; in short: as §1
# Staphylococcus capitis [15] = experiment: Antibacterial activity against methicillin-resistant coagulase-negative Staphylococcus capitis clinical isolate by broth microdilution method; format: functional; in short: as §1
# Staphylococcus warneri [16] = experiment: Antibacterial activity against methicillin-resistant coagulase-negative Staphylococcus warneri clinical isolate by broth microdilution method; format: functional; in short: as §1
# Staphylococcus aureus [17] = experiment: Antibacterial activity against methicillin-resistant Staphylococcus aureus clinical isolate by broth microdilution method; format: functional; in short: as §1
# Staphylococcus aureus [18] = experiment: Antibacterial activity against methicillin-susceptible Staphylococcus aureus clinical isolate by broth microdilution method; format: functional; in short: as §1
# Streptococcus equinus = experiment: Antibacterial activity against Streptococcus bovis clinical isolate by broth microdilution method; format: functional; in short: as §2
# Streptococcus sp. [19] = experiment: Antibacterial activity against Streptococcus sp. clinical isolate by broth microdilution method; format: functional; in short: as §3
# Staphylococcus [20] = experiment: Antibacterial activity against methicillin-susceptible coagulase-negative unspeciated Staphylococcus clinical isolate by broth microdilution method; format: functional; in short: as §1
# Staphylococcus aureus [21] = experiment: Antibacterial activity against daptomycin-nonsusceptible Staphylococcus aureus isolate 1171055 by broth microdilution method; format: functional; in short: as §1
# Staphylococcus warneri [22] = experiment: Antibacterial activity against methicillin-susceptible coagulase-negative Staphylococcus warneri clinical isolate by broth microdilution method; format: functional; in short: as §1
# [23] = test system: Streptococcus constellatus; experiment: Antibacterial activity against Streptococcus constellatus clinical isolate by broth microdilution method; format: functional; in short: as §2
# Staphylococcus aureus [24] = experiment: Antibacterial activity against daptomycin-nonsusceptible Staphylococcus aureus isolate 1285404 by broth microdilution method
# [25] = test system: Staphylococcus epidermidis; experiment: Antibacterial activity against methicillin-susceptible coagulase-negative Staphylococcus epidermidis clinical isolate by broth microdilution method; format: functional; in short: as §1
# Staphylococcus aureus [26] = experiment: Antibacterial activity against daptomycin-nonsusceptible Staphylococcus aureus isolate 1171063 by broth microdilution method; format: functional; in short: as §1
# [27] = test system: Staphylococcus haemolyticus; experiment: Antibacterial activity against methicillin-susceptible coagulase-negative Staphylococcus haemolyticus clinical isolate by broth microdilution method; format: functional; in short: as §1
# [28] = Antibacterial activity against Streptococcus sp. Group G clinical isolate by broth microdilution method; format: functional; in short: as §2
# Staphylococcus xylosus [29] = experiment: Antibacterial activity against methicillin-resistant coagulase-negative Staphylococcus xylosus clinical isolate by broth microdilution method; format: functional; in short: as §1
# Enterococcus faecium [30] = experiment: Antibacterial activity against vancomycin- and teichoplanin-nonsusceptible Enterococcus faecium clinical isolate by broth microdilution method; format: functional; in short: as §1
# Streptococcus oralis = experiment: Antibacterial activity against Streptococcus oralis clinical isolate by broth microdilution method; format: functional; in short: as §2
# Staphylococcus simulans [31] = experiment: Antibacterial activity against methicillin-resistant coagulase-negative Staphylococcus simulans clinical isolate by broth microdilution method; format: functional; in short: as §1
# Enterococcus faecalis [32] = experiment: Antibacterial activity against vancomycin-susceptible Enterococcus faecalis clinical isolate by broth microdilution method; format: functional; in short: as §1
# Staphylococcus cohnii [33] = experiment: Antibacterial activity against methicillin-resistant coagulase-negative Staphylococcus cohnii clinical isolate by broth microdilution method; format: functional; in short: as §1
# Enterococcus faecalis [34] = experiment: Antibacterial activity against vancomycin- and teichoplanin-nonsusceptible Enterococcus faecalis clinical isolate by broth microdilution method; format: functional; in short: as §1
# Staphylococcus hominis [35] = experiment: Antibacterial activity against methicillin-resistant coagulase-negative Staphylococcus hominis clinical isolate by broth microdilution method; format: functional; in short: as §1
# [36] = test system: Staphylococcus epidermidis; experiment: Antibacterial activity against methicillin-resistant coagulase-negative Staphylococcus epidermidis clinical isolate by broth microdilution method; format: functional; in short: as §1
# Enterococcus faecium [37] = experiment: Antibacterial activity against vancomycin-resistant and teichoplanin-susceptible Enterococcus faecium clinical isolate by broth microdilution method; format: functional; in short: as §1
# Staphylococcus [38] = experiment: Antibacterial activity against methicillin-resistant coagulase-negative unspeciated Staphylococcus clinical isolate by broth microdilution method; format: functional; in short: as §1
# Staphylococcus capitis [39] = experiment: Antibacterial activity against daptomycin-nonsusceptible Staphylococcus capitis isolate 1285355 by broth microdilution method; format: functional; in short: as §2
# Staphylococcus [40] = experiment: Antibacterial activity against daptomycin-nonsusceptible coagulase-negative Staphylococcus isolate 1285835 by broth microdilution method; format: functional; in short: as §2
# Streptococcus sanguinis = experiment: Antibacterial activity against Streptococcus sanguinis clinical isolate by broth microdilution method; format: functional; in short: as §2
# [41] = test system: Staphylococcus saprophyticus; experiment: Antibacterial activity against methicillin-susceptible coagulase-negative Staphylococcus saprophyticus clinical isolate by broth microdilution method; format: functional; in short: as §1
# Enterococcus faecium [42] = experiment: Antibacterial activity against vancomycin-susceptible Enterococcus faecium clinical isolate by broth microdilution method; format: functional; in short: as §2
smiles,measurement,setting,value
CCCCCCCCCC(=O)N[C@@H](Cc1c[nH]c2ccccc12)C(=O)N[C@H](CC(N)=O)C(=O)N[C@@H](CC(=O)O)C(=O)N[C@@H]1C(=O)NCC(=O)N[C@@H](CCCN)C(=O)N[C@@H](CC(=O)O)C(=O)N[C@H](C)C(=O)N[C@@H](CC(=O)O)C(=O)NCC(=O)N[C@H](CO)C(=O)N[C@@H]([C@H](C)CC(=O)O)C(=O)N[C@@H](CC(=O)c2ccccc2N)C(=O)O[C@@H]1C,MIC50,Staphylococcus simulans [1],0.5 µg/mL
same,MIC90,Staphylococcus simulans [1],1 µg/mL
same,MIC50,Streptococcus pyogenes,0.06 µg/mL
same,MIC90,Streptococcus pyogenes,0.06 µg/mL
same,MIC50,[2],0.5 µg/mL
same,MIC90,[2],1 µg/mL
same,MIC50,Staphylococcus capitis [3],0.5 µg/mL
same,MIC90,Staphylococcus capitis [3],1 µg/mL
same,MIC50,[4],0.06 µg/mL
same,MIC90,[4],0.25 µg/mL
same,MIC50,[5],0.25 µg/mL
same,MIC90,[5],1 µg/mL
same,MIC50,Mammaliicoccus sciuri [6],0.5 µg/mL
same,MIC90,Mammaliicoccus sciuri [6],1 µg/mL
same,MIC50,Staphylococcus cohnii [7],0.5 µg/mL
same,MIC90,Staphylococcus cohnii [7],1 µg/mL
same,MIC50,Staphylococcus hominis [8],0.5 µg/mL
same,MIC90,Staphylococcus hominis [8],1 µg/mL
same,MIC,Enterococcus faecalis [9],0.5 µg/mL
same,MIC50,Streptococcus sp. [10],0.06 µg/mL
same,MIC90,Streptococcus sp. [10],0.25 µg/mL
same,MIC50,[11],0.5 µg/mL
same,MIC90,[11],1 µg/mL
same,MIC50,Streptococcus agalactiae,0.25 µg/mL
same,MIC90,Streptococcus agalactiae,0.25 µg/mL
same,MIC50,Mammaliicoccus sciuri [12],0.5 µg/mL
same,MIC90,Mammaliicoccus sciuri [12],1 µg/mL
same,MIC50,Staphylococcus xylosus [13],0.5 µg/mL
same,MIC90,Staphylococcus xylosus [13],1 µg/mL
same,MIC50,Streptococcus mitis,0.25 µg/mL
same,MIC90,Streptococcus mitis,1 µg/mL
same,MIC,Staphylococcus aureus [14],> 1 µg/mL
same,MIC50,Staphylococcus capitis [15],0.5 µg/mL
same,MIC90,Staphylococcus capitis [15],1 µg/mL
same,MIC50,Staphylococcus warneri [16],0.5 µg/mL
same,MIC90,Staphylococcus warneri [16],1 µg/mL
same,MIC50,Staphylococcus aureus [17],0.5 µg/mL
same,MIC90,Staphylococcus aureus [17],0.5 µg/mL
same,MIC50,Staphylococcus aureus [18],0.5 µg/mL
same,MIC90,Staphylococcus aureus [18],0.5 µg/mL
same,MIC50,Streptococcus equinus,0.25 µg/mL
same,MIC90,Streptococcus equinus,1 µg/mL
same,MIC50,Streptococcus sp. [19],0.25 µg/mL
same,MIC90,Streptococcus sp. [19],1 µg/mL
same,MIC50,Staphylococcus [20],0.5 µg/mL
same,MIC90,Staphylococcus [20],1 µg/mL
same,MIC,Staphylococcus aureus [21],> 1 µg/mL
same,MIC50,Staphylococcus warneri [22],0.5 µg/mL
same,MIC90,Staphylococcus warneri [22],1 µg/mL
same,MIC50,[23],0.25 µg/mL
same,MIC90,[23],1 µg/mL
same,MIC,Staphylococcus aureus [24],> 1 µg/mL
same,MIC50,[25],0.5 µg/mL
same,MIC90,[25],1 µg/mL
same,MIC,Staphylococcus aureus [26],> 1 µg/mL
same,MIC50,[27],0.5 µg/mL
same,MIC90,[27],1 µg/mL
same,MIC50,[28],0.06 µg/mL
same,MIC90,[28],0.25 µg/mL
same,MIC50,Staphylococcus xylosus [29],0.5 µg/mL
same,MIC90,Staphylococcus xylosus [29],1 µg/mL
same,MIC50,Enterococcus faecium [30],2 µg/mL
same,MIC90,Enterococcus faecium [30],4 µg/mL
same,MIC50,Streptococcus oralis,0.25 µg/mL
same,MIC90,Streptococcus oralis,1 µg/mL
same,MIC50,Staphylococcus simulans [31],0.5 µg/mL
same,MIC90,Staphylococcus simulans [31],1 µg/mL
same,MIC50,Enterococcus faecalis [32],1 µg/mL
same,MIC90,Enterococcus faecalis [32],1 µg/mL
same,MIC50,Staphylococcus cohnii [33],0.5 µg/mL
same,MIC90,Staphylococcus cohnii [33],1 µg/mL
same,MIC,Enterococcus faecalis [34],0.5 µg/mL
same,MIC50,Enterococcus faecalis [34],0.5 µg/mL
same,MIC90,Enterococcus faecalis [34],1 µg/mL
same,MIC50,Staphylococcus hominis [35],0.5 µg/mL
same,MIC90,Staphylococcus hominis [35],1 µg/mL
same,MIC50,[36],0.5 µg/mL
same,MIC90,[36],1 µg/mL
same,MIC50,Enterococcus faecium [37],2 µg/mL
same,MIC90,Enterococcus faecium [37],4 µg/mL
same,MIC50,Staphylococcus [38],0.5 µg/mL
same,MIC90,Staphylococcus [38],1 µg/mL
same,MIC,Staphylococcus capitis [39],> 1 µg/mL
same,MIC,Staphylococcus [40],> 1 µg/mL
same,MIC50,Streptococcus sanguinis,0.25 µg/mL
same,MIC90,Streptococcus sanguinis,1 µg/mL
same,MIC50,[41],0.5 µg/mL
same,MIC90,[41],1 µg/mL
same,MIC50,Enterococcus faecium [42],2 µg/mL
same,MIC90,Enterococcus faecium [42],4 µg/mL
